Measurements from ChEMBL document CHEMBL4007396, “New diphenylmethane derivatives as peroxisome proliferator-activated receptor alpha/gamma dual agonists endowed with anti-proliferative effects and mitochondrial activity” (Eur J Med Chem, 2017).
Active and inactive are the calls of the source. The rule behind the calls is not given here.

Columns and labels:
[1] = target: T1, Bile acid receptor (Homo sapiens) (UniProt Q96RI1); experiment: Agonist activity at GAL4-fused human FXR LBD expressed in human HepG2 cells up to 2 uM after 20 hrs by luciferase reporter gene assay; format: cell-based
T1 sequence (whole entry): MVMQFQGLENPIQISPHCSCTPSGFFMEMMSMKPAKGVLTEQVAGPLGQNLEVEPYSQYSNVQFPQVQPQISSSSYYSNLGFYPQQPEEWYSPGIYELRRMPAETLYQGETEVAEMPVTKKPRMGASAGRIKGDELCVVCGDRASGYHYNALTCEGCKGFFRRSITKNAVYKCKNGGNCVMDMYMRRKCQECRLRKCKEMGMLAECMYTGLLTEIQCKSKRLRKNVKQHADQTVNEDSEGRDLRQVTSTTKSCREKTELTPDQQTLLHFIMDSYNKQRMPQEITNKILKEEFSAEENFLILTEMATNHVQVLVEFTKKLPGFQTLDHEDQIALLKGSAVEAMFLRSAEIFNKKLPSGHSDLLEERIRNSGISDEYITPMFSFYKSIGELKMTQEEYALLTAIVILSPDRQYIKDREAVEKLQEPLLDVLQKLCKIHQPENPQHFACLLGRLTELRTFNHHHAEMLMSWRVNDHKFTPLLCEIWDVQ
Procedure, shortened: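 HepG2 in MEM/10% FBS, calcium-phosphate co-transfection 24 h after seeding with GAL4-FXR-LBD (30 ng), pGAL5TKpGL3 luciferase reporter (100 ng) and pCMVβgal (250 ng); 4 h later, 20 h ligand exposure in triplicate. Luciferase normalized to β-galactosidase (ONPG); efficacy as % of maximal fold induction of chenodeoxycholic acid reference; tested up to 2 μM.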

[2] = target: T2, Peroxisome proliferator-activated receptor alpha (Homo sapiens, UniProt Q07869); experiment: Transactivation of GAL4-fused human PPARalpa LBD expressed in human HepG2 cells after 20 hrs by luciferase reporter gene assay; format: cell-based
T2 sequence (Q07869 whole entry): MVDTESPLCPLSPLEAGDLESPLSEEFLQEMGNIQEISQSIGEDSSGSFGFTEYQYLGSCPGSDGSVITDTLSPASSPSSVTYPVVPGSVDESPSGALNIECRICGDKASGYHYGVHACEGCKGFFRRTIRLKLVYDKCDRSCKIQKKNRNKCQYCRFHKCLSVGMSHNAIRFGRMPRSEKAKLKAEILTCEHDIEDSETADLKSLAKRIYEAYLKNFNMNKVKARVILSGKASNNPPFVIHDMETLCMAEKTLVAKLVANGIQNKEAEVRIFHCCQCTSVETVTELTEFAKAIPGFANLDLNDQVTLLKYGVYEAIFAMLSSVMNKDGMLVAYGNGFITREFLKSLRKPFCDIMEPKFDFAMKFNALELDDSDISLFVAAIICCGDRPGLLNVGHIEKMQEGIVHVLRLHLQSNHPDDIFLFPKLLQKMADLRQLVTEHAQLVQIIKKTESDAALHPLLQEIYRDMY

[3] = target: T3, Peroxisome proliferator-activated receptor alpha (Homo sapiens) (UniProt Q07869); experiment: Agonist activity at PPARalpha assessed as induction of positive regulatory loop based receptor transcriptional activation by measuring upregulation of PPARalpha mRNA level in human HepG2 cells at 1 uM after 24 hrs by RT-PCR method; format: cell-based
T3 sequence (whole entry): T2 sequence (Q07869 whole entry)
Procedure, shortened: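 Serum-free HepG2 exposed 24 h to 1 μM test agent (Wy-14,643 reference at 50 μM). RNA extracted from 1x10⁶ cells; TaqMan real-time RT-PCR for CAC, CPT1 or PPARα, normalized to β-actin. Mean ± SD of three independent duplicate experiments; one-way ANOVA with Bonferroni test.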

[4] = target: T3, Peroxisome proliferator-activated receptor alpha (Homo sapiens); experiment: Agonist activity at PPARalpha in human HepG2 cells assessed as increase in CPT1 protein expression level at 1 uM after 48 hrs by Western blot method; format: cell-based
Procedure, shortened: (§1)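 HepG2 serum-depleted 24 h, then treated 48 h with 1 μM compound (Wy-14,643 at 50 μM as reference). Nitrocellulose immunoblots probed for CAC, CPT1 or PPARα with β-actin loading control, chemiluminescent detection; band densitometry expressed as fold change versus untreated cells; three independent experiments.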

[5] = target: T3, Peroxisome proliferator-activated receptor alpha (Homo sapiens); experiment: Agonist activity at PPARalpha assessed as induction of positive regulatory loop based receptor transcriptional activation by measuring upregulation of PPARalpha protein expression level in human HepG2 cells at 1 uM after 48 hrs by Western blot method; format: cell-based; procedure, shortened: as §1
[6] = target: T3, Peroxisome proliferator-activated receptor alpha (Homo sapiens); experiment: Agonist activity at PPARalpha in human HepG2 cells assessed as increase in mitochondrial mass at 1 uM by CellLight Mitochondria-GFP staining based fluorescent microscopic method relative to control; format: cell-based
Procedure, shortened: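 Serum-free HepG2 at 60% confluence transduced with Mitochondria-GFP BacMam 2.0 (50 particles/cell) and given 1 μM compound or 50 μM Wy-14,643 for 24 h. Imaged at 20x with GFP filters (ex 485/em 535 nm); separately, SDS/Tris pH 7.5 lysates read at ex 475, em 500-550 nm. Mean ± SD of three experiments, ANOVA/Bonferroni.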

[7] = target: T2, Peroxisome proliferator-activated receptor alpha; experiment: Binding affinity to PPARalpha (unknown origin) assessed as kinetic dissociation constant by SPR assay
[8] = target: T4, Peroxisome proliferator-activated receptor delta (Homo sapiens, UniProt Q03181); experiment: Binding affinity to PPARdelta (unknown origin) assessed as kinetic dissociation constant by SPR assay
T4 sequence (Q03181 whole entry): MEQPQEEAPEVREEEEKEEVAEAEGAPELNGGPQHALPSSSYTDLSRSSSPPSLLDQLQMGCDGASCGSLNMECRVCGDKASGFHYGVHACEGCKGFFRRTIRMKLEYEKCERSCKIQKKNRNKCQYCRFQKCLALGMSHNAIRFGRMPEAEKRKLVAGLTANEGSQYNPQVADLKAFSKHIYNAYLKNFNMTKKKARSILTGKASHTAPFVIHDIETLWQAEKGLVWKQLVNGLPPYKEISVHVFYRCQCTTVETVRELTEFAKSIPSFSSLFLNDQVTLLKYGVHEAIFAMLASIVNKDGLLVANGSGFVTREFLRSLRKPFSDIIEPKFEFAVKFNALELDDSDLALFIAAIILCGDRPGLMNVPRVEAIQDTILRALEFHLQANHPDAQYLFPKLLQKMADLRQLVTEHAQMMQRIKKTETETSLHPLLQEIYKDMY

SMILES	Activity [1]	EC50 [2]	Activity [3]	Activity [4]	Activity [5]	Activity [6]	Kd [7]	Kd [8]
C[C@H](Oc1ccc(Cc2ccc(OCc3coc(-c4ccccc4)n3)cc2)cc1)C(=O)O	inactive	46 nM	Active	Active	Active	30%	0.016 s⁻¹	Not Active
C[C@@H](Oc1ccc(Cc2ccc(OCc3coc(-c4ccccc4)n3)cc2)cc1)C(=O)O	inactive	42 nM	Active	Active	Active	30%	0.025 s⁻¹	Not Active
